The source made the active and inactive calls. The rule behind the calls is not given here.
How the values were obtained:
LAPC4 = assay: Cytotoxicity against human LAPC4 cells after 7 days by Alamar blue staining method; assay type: functional, cell-based; details: for IC50: LAPC4, 168 h
Outline: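 LAPC-4 cells seeded at 4000 cells/well in medium with 2 mM L-glutamine. After 1 day, treated with 1 nM R1881 plus a range of compound concentrations. Cell number read 7 days later by Alamar Blue staining on a luminometer.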

VCaP [1] = assay: Cytotoxicity against human VCaP cells after 7 days by Alamar blue staining method; assay type: functional, cell-based
Outline: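 VCaP cells seeded at 16,000 cells/well in phenol-red DMEM with 10% cFCS. After 1 day, treated with 0.1 nM R1881 plus a range of compound concentrations. Cell number read 7 days later by Alamar Blue staining on a luminometer.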

[2] = target: Protein arginine N-methyltransferase 5 (Homo sapiens) (UniProt O14744); assay: Residual activity of recombinant human PRMT5 expressed in Sf9 cells using histone H4 peptide as substrate at 100 uM by chemiluminescence assay
[3] = target: Protein arginine N-methyltransferase 5 (Homo sapiens) (UniProt O14744); assay: Inhibition of recombinant human PRMT5 expressed in Sf9 cells using histone H4 peptide as substrate by chemiluminescence assay
Outline: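 Purified recombinant human PRMT5 (Sf9-expressed) incubated 1 h with S-adenosylmethionine in 1× TBS pH 8.0 with 0.05% Tween20, on wells precoated with histone H4 peptide. Compounds came from 25 mM DMSO stocks diluted in water. Detection used a primary antibody to symmetric-dimethyl R3 of H4 (1 h), then HRP secondary and chemiluminescence. Mean of duplicates with SD.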

[4] = target: T1, Protein arginine N-methyltransferase 1 (Homo sapiens, UniProt Q99873); assay: Inhibition of recombinant human PRMT1 expressed in Escherichia coli using histone H4 peptide as substrate by chemiluminescence assay
Target sequence in this assay (Q99873 whole entry): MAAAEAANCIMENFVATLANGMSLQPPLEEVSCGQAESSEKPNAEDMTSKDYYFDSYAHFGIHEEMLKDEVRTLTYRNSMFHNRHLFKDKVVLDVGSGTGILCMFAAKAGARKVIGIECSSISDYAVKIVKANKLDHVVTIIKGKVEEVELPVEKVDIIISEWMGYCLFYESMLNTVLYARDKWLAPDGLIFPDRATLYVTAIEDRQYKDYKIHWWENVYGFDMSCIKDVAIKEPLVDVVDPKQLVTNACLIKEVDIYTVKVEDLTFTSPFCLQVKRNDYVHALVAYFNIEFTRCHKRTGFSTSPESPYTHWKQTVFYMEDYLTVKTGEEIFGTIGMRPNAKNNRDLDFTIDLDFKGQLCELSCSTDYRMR

[5] = target: T1, Protein arginine N-methyltransferase 1; assay: Inhibition of PRMT1-mediated FKBP5 gene expression in R1881-stimulated human VCaP cells by RT-PCR analysis; assay type: cell-based
Outline: (§1)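 VCaP cells treated with androgen alone or with increasing compound concentrations. Transcript levels measured by real-time PCR with gene-specific fluorogenic probes and normalized to human cyclophilin A. Values are means of independent triplicates.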
Target sequence in this assay (Q99873 whole entry, looked up): as the sequence (Q99873 whole entry) above

[6] = target: T1, Protein arginine N-methyltransferase 1; assay: Inhibition of PRMT1-mediated TMPRSS2 gene expression in R1881-stimulated human VCaP cells by RT-PCR analysis; assay type: cell-based; outline: as §1
Target sequence in this assay (Q99873 whole entry, looked up): as the sequence (Q99873 whole entry) above

VCaP [7] = assay: Inhibition of PRMT1 gene expression in androgen-stimulated human VCaP cells by RT-PCR analysis; assay type: functional, cell-based; outline: as §1
[8] = target: T1, Protein arginine N-methyltransferase 1; assay: Inhibition of PRMT1-mediated KLK2 gene expression in R1881-stimulated human VCaP cells at 1.56 to 100 uM by RT-PCR analysis; assay type: cell-based; outline: as §1
Target sequence in this assay (Q99873 whole entry, looked up): as the sequence (Q99873 whole entry) above

VCaP [9] = assay: Inhibition of AR gene expression in R1881-stimulated human VCaP cells at 1.56 to 100 uM by RT-PCR analysis; assay type: functional, cell-based; outline: as §1

Protein arginine N-methyltransferase 5 (Homo sapiens), sequence (O14744 whole entry): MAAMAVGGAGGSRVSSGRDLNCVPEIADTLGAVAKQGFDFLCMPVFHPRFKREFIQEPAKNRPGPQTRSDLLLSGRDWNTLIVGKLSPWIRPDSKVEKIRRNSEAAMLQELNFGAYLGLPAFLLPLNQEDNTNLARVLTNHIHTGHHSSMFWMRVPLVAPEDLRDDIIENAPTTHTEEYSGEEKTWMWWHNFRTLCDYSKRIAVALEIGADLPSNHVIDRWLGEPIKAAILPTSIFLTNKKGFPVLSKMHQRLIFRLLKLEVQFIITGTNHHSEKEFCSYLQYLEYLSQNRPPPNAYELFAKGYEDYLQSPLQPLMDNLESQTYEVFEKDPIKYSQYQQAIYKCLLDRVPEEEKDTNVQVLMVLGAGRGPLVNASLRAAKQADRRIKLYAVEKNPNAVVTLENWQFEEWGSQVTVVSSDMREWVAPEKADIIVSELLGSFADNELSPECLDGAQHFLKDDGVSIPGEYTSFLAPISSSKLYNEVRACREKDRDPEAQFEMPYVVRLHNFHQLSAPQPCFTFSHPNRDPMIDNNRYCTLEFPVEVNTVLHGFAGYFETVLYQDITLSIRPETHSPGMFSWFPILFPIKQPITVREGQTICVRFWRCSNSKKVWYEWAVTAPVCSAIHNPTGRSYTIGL

Row | SMILES | residual activity [2] | Activity (LAPC4) | Activity (VCaP [1]) | further results
1 | O=C(O)/C=C/c1cccc(N2CCCN(c3cccc(/C=C/C(=O)O)c3)C2=O)c1 | 74.4% | inactive | inactive | –
2 | O=C(Nc1ccc2ccc(S(=O)(=O)Nc3ccc(Oc4ccccc4)cc3)cc2c1)Nc1ccc2ccc(S(=O)(=O)Nc3ccc(Oc4ccccc4)cc3)cc2c1 | 38.5% | – | – | IC50 (LAPC4): 8.6 µM
3 | COc1ccc2c3c(cccc13)C(=O)N(C)C2=O | 46.2% | inactive | inactive | IC50 [4]: 16.3 µM
4 | O=C(Nc1ccc2c(O)cc(S(=O)(=O)O)cc2c1)Nc1ccc2c(O)cc(S(=O)(=O)O)cc2c1 | – | inactive | inactive | –
5 | O=C(Nc1ccc2ccc(S(=O)(=O)Nc3ccc4c(c3)OCCO4)cc2c1)Nc1ccc2ccc(S(=O)(=O)Nc3ccc4c(c3)OCCO4)cc2c1 | 71.8% | – | – | IC50 (LAPC4): 1.5 µM
6 | O=C(O)/C=C/c1ccc(N2CCN(c3ccc(/C=C/C(=O)O)cc3)C2=O)cc1 | 35.9% | inactive | inactive | –
7 | O=C(O)/C=C/c1cccc(N2CCCN(c3cccc(/C=C/C(=O)O)n3)C2=O)n1 | 48.7% | inactive | inactive | –
8 | O=C(O)/C=C/c1ccc(N2CCCN(c3ccc(/C=C/C(=O)O)cc3)C2=O)cc1 | 56.4% | inactive | inactive | –
9 | O=C(O)/C=C/c1cccc(N2CCN(c3cccc(/C=C/C(=O)O)c3)C2=O)c1 | 61.5% | inactive | inactive | –

Now from value to molecule, other results behind:

Row | residual activity [2] | SMILES | Activity (LAPC4) | Activity (VCaP [1]) | further results
10 | 10.3% | O=C(O)/C=C/c1cccc(N2CCN(c3cccc(/C=C/C(=O)O)n3)C2=O)n1 | inactive | inactive | inhibition [3]: Active
11 | 92.3% | O=C(O)/C=C/c1cccc(NC(=O)Nc2cccc(/C=C/C(=O)O)c2)c1 | inactive | inactive | –
12 | 56.4% | O=C(NCc1cccc(C(=O)O)c1)NCc1cccc(C(=O)O)c1 | inactive | inactive | –
13 | 46.2% | O=C(O)CCCCCNC(=O)NCCCCCC(=O)O | inactive | inactive | inhibition [5]: Dose-dependent effect; inhibition [6]: Dose-dependent effect; inhibition (VCaP [7]): inactive; inhibition [8]: inactive; IC50 [4]: 6.1 µM; inhibition (VCaP [9]): inactive
14 | 15.4% | O=C(NCCc1cccc(C(=O)O)c1)NCCc1cccc(C(=O)O)c1 | inactive | inactive | inhibition [3]: Active

From ChEMBL document CHEMBL3108746, “Novel symmetrical ureas as modulators of protein arginine methyl transferases” (Bioorg Med Chem, 2013)
